pIC50, pKd: −log10 of the molar value. Calls of active or inactive are those of the source. No cut-off for these calls is given here. A value given as a limit tells only on which side of the number the result lay.

Data set [1] has as its target Acyl-CoA (8-3)-desaturase (Rattus norvegicus) (UniProt Q920R3). Kind of data set: Displacement of [3H]T-3364366 from D5D in Sprague-Dawley rat liver microsomes at high concentrations after 150 mins by liquid scintillation counting. Put shortly: (§1)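 Filter binding with [³H]T-3364366 as probe on rat liver microsomes, incubated 150 min. Specific binding is total minus nonspecific. In displacement runs, DMSO serves as 100% and 10 μM nonlabeled T-3364366 as 0%. Mean ± SEM, n = 3; apparent Kd reported with 95% CI.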

Data set [2] addresses T1, Acyl-CoA (8-3)-desaturase (Homo sapiens, UniProt O60427). The data set can be described thus: Binding affinity to recombinant wild type D5D (unknown origin) expressed in baculovirus at 5 to 25 nM after 150 mins by liquid scintillation counting.
Target sequence in this assay (O60427 whole entry, looked up): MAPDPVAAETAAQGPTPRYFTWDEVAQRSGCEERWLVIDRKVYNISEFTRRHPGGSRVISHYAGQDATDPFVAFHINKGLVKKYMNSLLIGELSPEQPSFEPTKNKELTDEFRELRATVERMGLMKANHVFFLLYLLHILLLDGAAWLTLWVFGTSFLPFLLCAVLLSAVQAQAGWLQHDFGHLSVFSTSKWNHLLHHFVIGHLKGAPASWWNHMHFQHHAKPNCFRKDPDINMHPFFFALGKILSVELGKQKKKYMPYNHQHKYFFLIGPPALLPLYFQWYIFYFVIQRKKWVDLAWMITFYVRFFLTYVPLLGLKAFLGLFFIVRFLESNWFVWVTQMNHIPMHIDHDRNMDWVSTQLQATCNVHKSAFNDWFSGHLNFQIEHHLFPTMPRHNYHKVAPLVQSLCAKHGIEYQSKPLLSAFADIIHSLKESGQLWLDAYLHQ
Data set [3] in a line: AUC(0 to 8 hrs) in mouse at 1 mg/kg, po administered in cassette mode. The note with it: in vivo. Details: dose 1 mg/kg, route oral. The format is ADME, organism-based. Put shortly: (§2)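 Mouse cassette dosing, n = 3 per group. Given iv at 0.10 mg/kg or orally. Plasma AUC taken over 0–8 h. Total clearance, Vdss and MRT derived from the iv arm. Bioavailability F computed as a percentage.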

The nature of data set [4]: Total clearance in mouse at 0.10 mg/kg, iv administered in cassette mode. It counts as ADME, organism-based. The note with it: in vivo, 0.1 mg/kg. Put shortly: as §2
A short description of data set [5]: MRT in mouse at 0.10 mg/kg, iv administered in cassette mode. It counts as ADME, organism-based. Particulars: in vivo, 0.1 mg/kg. Put shortly: as §2
For data set [6], the target named is Acyl-CoA (8-3)-desaturase (Rattus norvegicus) (UniProt Q920R3). The data set can be described thus: Reversible binding affinity to D5D in Sprague-Dawley rat liver microsomes after 150 mins in presence of trichloroacetate by liquid scintillation counting.
A further data set concerns the target Acyl-CoA 6-desaturase (Rattus norvegicus, UniProt Q9Z122). Kind of data set: Inhibition of D6D in Sprague-Dawley rat liver microsomes using [14C]LA as substrate preincubated for 5 mins measured after 30 mins. (In general: Microsomes from liver hold many membrane-bound enzymes, among them those of drug oxidation.)
Data set [7] in a line: Volume of distribution in steady state in mouse at 0.10 mg/kg, iv administered in cassette mode. It counts as ADME, organism-based. Particulars: in vivo, 0.1 mg/kg, read-out: Vdss. Put shortly: as §2
Data set [8] is described as follows: Oral bioavailability in mouse at 1 mg/kg administered in cassette mode. It counts as ADME, organism-based. The note with it: in vivo. Put shortly:
as §2

The target in data set [9] is T2, Acyl-CoA (8-3)-desaturase (Rattus norvegicus, UniProt Q920R3). Kind of data set: Inhibition of D5D in Sprague-Dawley rat liver microsomes using [14C]DGLA as substrate preincubated for 5 mins measured after 120 mins.
Data set [10] concerns the target T2, Acyl-CoA (8-3)-desaturase. The data set can be described thus: Binding affinity to D5D in Sprague-Dawley rat liver microsomes after 150 mins by liquid scintillation counting. Particulars: read-out: Kd(app). The essentials:
as §1

For data set [11], the target named is T1, Acyl-CoA (8-3)-desaturase. The data set can be described thus: Inhibition of D5D in human HepG2 cells using [14C]DGLA as substrate preincubated for 30 mins followed by substrate addition measured after 3 hrs. The format is cell-based.
Target sequence in this assay (O60427 whole entry): as the sequence (O60427 whole entry, looked up) above
The nature of data set [12]: MRT in mouse at 1 mg/kg, po administered in cassette mode. It counts as ADME, organism-based. The note with it: in vivo.
Data set [13] addresses Acyl-CoA (8-3)-desaturase (Rattus norvegicus) (UniProt Q920R3). Kind of data set: Binding affinity to D5D in Sprague-Dawley rat liver microsomes at 1.2 to 20 nM measured up to 2.5 hrs by liquid scintillation counting. Particulars: TDE = time-dependent effect. Put shortly: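 Time course: various [³H]T-3364366 concentrations incubated with microsomal D5D. Specific binding determined at several time points up to 2.5 h.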

Data set [14] addresses T1, Acyl-CoA (8-3)-desaturase. The data set can be described thus: Inhibition of D5D in human HepG2 cells using [14C]DGLA as substrate assessed as suppression of [14C]AA production at 10 uM preincubated for 3 hrs followed by compound washout and addition of substrate measured after 4 hrs by liquid scintillation counting. It counts as cell-based. The essentials: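 HepG2 cells treated with compound for 3 h, then washed three times. Cells pulsed with [¹⁴C]DGLA and incubated a further 4 h. [¹⁴C]AA production normalized: DMSO as 100%, 10 μM T-3364366 without washout as 0%. Mean ± SEM, n = 4.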
Target sequence in this assay (O60427 whole entry, looked up): as above

Data set [15] addresses T2, Acyl-CoA (8-3)-desaturase. Kind of data set: Inhibition of D5D in rat RLN10 cells using [14C]DGLA as substrate preincubated for 30 mins followed by substrate addition measured after 3 hrs. It counts as cell-based.
For the next data set, the target named is T3, Acyl-CoA desaturase 1 (Rattus norvegicus, UniProt P07308).
T3 sequence (P07308 whole entry): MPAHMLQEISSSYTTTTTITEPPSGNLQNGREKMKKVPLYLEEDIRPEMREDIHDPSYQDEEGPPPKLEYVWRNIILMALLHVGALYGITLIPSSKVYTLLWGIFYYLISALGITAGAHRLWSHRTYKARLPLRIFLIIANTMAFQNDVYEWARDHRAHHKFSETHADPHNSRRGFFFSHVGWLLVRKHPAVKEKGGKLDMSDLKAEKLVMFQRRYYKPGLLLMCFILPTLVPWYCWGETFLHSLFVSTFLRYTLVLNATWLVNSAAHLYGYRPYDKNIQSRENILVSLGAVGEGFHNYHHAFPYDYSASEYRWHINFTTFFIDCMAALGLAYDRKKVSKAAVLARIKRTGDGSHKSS
Kind of data set: Inhibition of SCD in Sprague-Dawley rat liver microsomes using [14C]stearoyl-CoA as substrate preincubated for 5 mins measured after 30 mins.

The target in data set [16] is Acyl-CoA (8-3)-desaturase (Rattus norvegicus) (UniProt Q920R3). The data set can be described thus: Reversible binding affinity to D5D in Sprague-Dawley rat liver microsomes assessed as dissociation half life at 6 nM preincubated for 150 mins followed by 2 fold dilution by 10 uM of T-3364366 by liquid scintillation counting. The essentials: (§3)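 Binary complex formed by preincubating [³H]T-3364366 (6.0 nM) with microsomal D5D for 150 min. Mixture then diluted 2-fold with excess nonlabeled T-3364366 (10 μM) to block rebinding. Residual specific binding followed over time to 21 h. Dissociation half-life fitted with 95% CI, without correcting for time-dependent loss of binding.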

The species entered for a further data set is Homo sapiens. The data set can be described thus: Binding affinity to recombinant D6Db5 (1 to 100 residues)/D5Ddes (100 to 444 residues) domain swapped mutant (unknown origin) expressed in baculovirus at 5 to 25 nM after 150 mins by liquid scintillation counting.
A short description of data set [17]: AUC(0 to 8 hrs) in mouse at 0.10 mg/kg, iv administered in cassette mode. The format is ADME, organism-based. Also on record: dose 0.1 mg/kg, route intravenous. The note with it: in vivo, 0.1 mg/kg. The essentials:
as §2

Data set [18] deals with Acyl-CoA (8-3)-desaturase (Rattus norvegicus) (UniProt Q920R3). Kind of data set: Reversible binding affinity to D5D in Sprague-Dawley rat liver microsomes assessed as compound bound to protein at 6 nM preincubated for 150 mins followed by 2 fold dilution by 10 uM of T-3364366 measured after 21 hrs by liquid scintillation counting relative to control. The essentials: as §3

The target is the same in data set [19]. Kind of data set: Displacement of [3H]T-3364366 from D5D in Sprague-Dawley rat liver microsomes after 150 mins by liquid scintillation counting. The essentials: as §1
For data set [20], the target named is T1, Acyl-CoA (8-3)-desaturase. Kind of data set: Ratio of inhibition of D5D in human HepG2 cells preincubated for 30 mins followed by [14C]DGLA substrate addition measured after 3 hrs to inhibition of D5D in human HepG2 cells assessed as inhibition of [14C]AA production preincubated for 3 hrs followed by compound washout and addition of [14C]DGLA substrate measured after 4 hrs. It counts as cell-based.
Target sequence in this assay (O60427 whole entry, looked up): as the sequence (O60427 whole entry, looked up) above

Acyl-CoA (8-3)-desaturase (Rattus norvegicus), sequence (Q920R3 whole entry, looked up): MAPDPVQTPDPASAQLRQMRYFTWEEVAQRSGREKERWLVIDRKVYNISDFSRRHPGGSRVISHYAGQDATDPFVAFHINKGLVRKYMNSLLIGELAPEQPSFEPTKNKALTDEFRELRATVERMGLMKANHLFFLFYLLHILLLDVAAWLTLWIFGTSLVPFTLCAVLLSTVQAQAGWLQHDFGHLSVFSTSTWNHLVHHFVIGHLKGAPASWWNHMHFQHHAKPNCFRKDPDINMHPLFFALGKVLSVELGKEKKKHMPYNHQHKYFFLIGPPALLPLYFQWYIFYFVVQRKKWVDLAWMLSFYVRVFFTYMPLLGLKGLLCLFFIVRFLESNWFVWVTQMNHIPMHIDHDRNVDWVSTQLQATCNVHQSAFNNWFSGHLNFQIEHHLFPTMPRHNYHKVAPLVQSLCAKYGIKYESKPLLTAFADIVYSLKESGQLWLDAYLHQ
T2 sequence (Q920R3 whole entry): as the sequence (Q920R3 whole entry, looked up) above
Acyl-CoA 6-desaturase, sequence (Q9Z122 whole entry): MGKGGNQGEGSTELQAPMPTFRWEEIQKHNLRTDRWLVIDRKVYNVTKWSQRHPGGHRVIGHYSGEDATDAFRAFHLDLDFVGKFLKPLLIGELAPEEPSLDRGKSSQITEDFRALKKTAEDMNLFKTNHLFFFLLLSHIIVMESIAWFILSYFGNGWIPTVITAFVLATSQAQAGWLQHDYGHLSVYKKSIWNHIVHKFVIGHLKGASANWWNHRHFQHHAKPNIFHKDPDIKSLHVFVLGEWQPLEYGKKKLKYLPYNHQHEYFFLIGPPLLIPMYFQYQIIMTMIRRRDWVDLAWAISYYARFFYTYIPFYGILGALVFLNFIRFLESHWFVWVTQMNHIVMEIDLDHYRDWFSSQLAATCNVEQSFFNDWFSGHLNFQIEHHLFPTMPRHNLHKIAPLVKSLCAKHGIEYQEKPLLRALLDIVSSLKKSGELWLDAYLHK

Consider `N#CC(CCCN1CCN(/N=C/c2cccnc2)CC1)(c1ccccc1)c1ccccc1`, for which, in [1], the inhibition result is “Active”.
For `CC(=O)NCCSc1nc2cscc2c(=O)n1-c1ccc(OCC(F)(F)F)cc1`, the result (in data set [2]; in data set [6]; in the data set listed under Homo sapiens) was Active. Besides, the AUC(0-t) (as a rule, exposure summed from dosing to a finite time, without extrapolation to infinity) at 6 h in [3] was 260 ng·h/mL; in data set [17] it was 65 ng·h/mL. Also, the clearance (commonly the rate of elimination divided by the concentration) in data set [4] was 25 mL/min/kg. Further, the MRT (commonly a mean duration of stay, worked out from the concentration-time curve) in data set [5] was determined as 0.65 h; in data set [12] it was 1.8 h. The pIC50 (as a rule, the IC50 on a negative log10 scale, so that one unit is a factor of ten) against Acyl-CoA 6-desaturase was 5.21; in [9] it was 7.72; in data set [11] it was 8.72; in data set [15] it was 8.68; at Acyl-CoA desaturase 1, less than 5.00. For the same molecule, in data set [7], the Vd was 1.1 L/kg. In data set [8], the bioavailability (usually the share of a dose that reaches the circulation, judged against a reference dose that is usually intravenous) was found to be 41%. Further, the pKd (commonly the negative decadic logarithm of the Kd, by convention in mol/L) in [10] was 8.57. The Activity entry is “Tde” in data set [13] and less than 10% in [18]. Besides, the inhibition result in [14] is “Active”. The T1/2 in [16] came to 2 h.
Regarding `Cc1ccc2c(c1)Nc1cc(C)ccc1CC2`, the inhibition result in [19] is “Active”.
With `Nc1ccccc1C(=O)Nc1cccc(Cl)c1`, the Ratio in data set [20] was found to be 1000. Besides, in data set [19], the inhibition result is “Active”. The pIC50 against Acyl-CoA 6-desaturase was less than 5.00; in data set [9] it was 6.80; in data set [11], 7.54; in data set [15], 7.59; against Acyl-CoA desaturase 1, less than 5.00.
`COc1ccc(OC)c(NC(=O)Nc2cccc(F)c2)c1`: the inhibition entry in data set [19] was “Active”.
For the molecule `Cc1cn([C@H]2C[C@@H](O)[C@@H](COC(c3ccccc3)(c3ccccc3)c3ccccc3)O2)c(=O)[nH]c1=O`, the inhibition result in [19] was “Active”.

Source of the values: ChEMBL document CHEMBL4431397, “T-3364366 Targets the Desaturase Domain of Delta-5 Desaturase with Nanomolar Potency and a Multihour Residence Time” (ACS Med Chem Lett, 2016).
